Source: ChEMBL document CHEMBL3244254, “Hypolipidemic activity of 5-aryl-3-methylvaleric acid derivatives” (J Med Chem, 1977)

Experiments:
[1] = target: T1, 3-hydroxy-3-methylglutaryl-coenzyme A reductase (Rattus norvegicus, UniProt P51639); assay: Inhibition of HMG-coA reductase in CD rat liver microsomal-cytosol fraction assessed as inhibition of nonsaponifiable lipid synthesis using [2-14C]acetate as substrate after 90 mins by scintillation counting analysis
T1 sequence (P51639 whole entry): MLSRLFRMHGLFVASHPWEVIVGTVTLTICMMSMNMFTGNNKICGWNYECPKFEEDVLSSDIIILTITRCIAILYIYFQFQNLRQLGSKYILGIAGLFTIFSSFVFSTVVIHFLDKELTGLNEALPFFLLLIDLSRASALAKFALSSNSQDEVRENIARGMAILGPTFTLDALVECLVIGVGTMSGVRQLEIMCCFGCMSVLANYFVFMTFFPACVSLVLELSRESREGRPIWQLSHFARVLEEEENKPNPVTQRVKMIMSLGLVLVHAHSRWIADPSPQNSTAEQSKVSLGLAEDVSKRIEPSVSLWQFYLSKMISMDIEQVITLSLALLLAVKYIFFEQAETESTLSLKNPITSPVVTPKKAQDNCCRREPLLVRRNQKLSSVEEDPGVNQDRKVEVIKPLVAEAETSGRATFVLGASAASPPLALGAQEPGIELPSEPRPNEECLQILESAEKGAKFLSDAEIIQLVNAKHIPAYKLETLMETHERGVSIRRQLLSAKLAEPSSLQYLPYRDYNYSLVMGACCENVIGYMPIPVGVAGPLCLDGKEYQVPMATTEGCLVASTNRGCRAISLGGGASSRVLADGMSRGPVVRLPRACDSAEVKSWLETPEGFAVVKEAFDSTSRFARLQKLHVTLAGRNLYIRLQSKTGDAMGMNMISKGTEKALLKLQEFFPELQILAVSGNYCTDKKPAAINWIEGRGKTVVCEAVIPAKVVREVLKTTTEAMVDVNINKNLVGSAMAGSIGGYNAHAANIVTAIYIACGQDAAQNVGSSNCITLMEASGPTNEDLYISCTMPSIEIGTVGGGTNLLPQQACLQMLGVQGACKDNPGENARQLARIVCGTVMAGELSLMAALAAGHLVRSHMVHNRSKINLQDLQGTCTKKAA
Method in brief: (§1)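 Male CD rats, 150–200 g, housed singly 5 days on chow with 2% DEAE-cellulose, killed by cervical dislocation. Liver microsomal-cytosol fraction as enzyme source, [2-14C]acetate substrate, 90 min at 37 °C. Compounds added in Me2SO, at least four concentrations, duplicates. Lipid extract counted by scintillation (dpm). Heat-inactivated fraction corrects for nonenzymatic incorporation. Fractions are total lipid, nonsaponifiable lipid and fatty acid. IC50 is molar concentration giving 50% inhibition.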

Rattus norvegicus [2] = assay: Hypolipidemic activity in intact normal CD rat assessed as reduction in serum cholesterol level at 0.45 mmol/kg/day administered through diet for 5 days measured on day 6; type: functional
Method in brief: (§2)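 Male CD rats, 300–380 g, housed in pairs, 12-h light/dark, free access to food and water. Test agent mixed into ground chow at 0.2%; controls got plain ground chow; 8 rats per group. Body weight and group food intake recorded. Fed 5 days, anesthetized on day 6, blood collected, serum total cholesterol or triglyceride measured. Expressed as % reduction vs concurrent controls, Student's t test p ≤ 0.05.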

[3] = target: T1, 3-hydroxy-3-methylglutaryl-coenzyme A reductase; assay: Inhibition of HMG-coA reductase in CD rat liver microsomal-cytosol fraction assessed as inhibition of total lipid synthesis using [2-14C]acetate as substrate after 90 mins by scintillation counting analysis; method in brief: as §1
Rattus norvegicus [4] = assay: Hypolipidemic activity in intact normal CD rat assessed as reduction in serum triglyceride level at 0.45 mmol/kg/day administered through diet for 5 days measured on day 6; type: functional; method in brief: as §2
Rattus norvegicus [5] = assay: Hypolipidemic activity in intact normal CD rat assessed as reduction in serum triglyceride level at 0.43 mmol/kg/day administered through diet for 5 days measured on day 6; type: functional; method in brief: as §2
Rattus norvegicus [6] = assay: Hypolipidemic activity in intact normal CD rat assessed as reduction in serum cholesterol level at 0.43 mmol/kg/day administered through diet for 5 days measured on day 6; type: functional; method in brief: as §2
Rattus norvegicus [7] = assay: Hypolipidemic activity in intact normal CD rat assessed as reduction in serum triglyceride level at 0.40 mmol/kg/day administered through diet for 5 days measured on day 6; type: functional; method in brief: as §2
Rattus norvegicus [8] = assay: Hypolipidemic activity in intact normal CD rat assessed as reduction in serum cholesterol level at 0.40 mmol/kg/day administered through diet for 5 days measured on day 6; type: functional; method in brief: as §2
Rattus norvegicus [9] = assay: Hypolipidemic activity in intact normal CD rat assessed as reduction in serum cholesterol level at 0.38 mmol/kg/day administered through diet for 5 days measured on day 6; type: functional; method in brief: as §2
Rattus norvegicus [10] = assay: Hypolipidemic activity in intact normal CD rat assessed as reduction in serum triglyceride level at 0.38 mmol/kg/day administered through diet for 5 days measured on day 6; type: functional; method in brief: as §2
Rattus norvegicus [11] = assay: Hypolipidemic activity in intact normal CD rat assessed as reduction in serum triglyceride level at 0.41 mmol/kg/day administered through diet for 5 days measured on day 6; type: functional; method in brief: as §2
Rattus norvegicus [12] = assay: Hypolipidemic activity in intact normal CD rat assessed as reduction in serum cholesterol level at 0.41 mmol/kg/day administered through diet for 5 days measured on day 6; type: functional; method in brief: as §2
Rattus norvegicus [13] = assay: Hypolipidemic activity in intact normal CD rat assessed as reduction in serum triglyceride level at 0.39 mmol/kg/day administered through diet for 5 days measured on day 6; type: functional; method in brief: as §2
Rattus norvegicus [14] = assay: Hypolipidemic activity in intact normal CD rat assessed as reduction in serum cholesterol level at 0.39 mmol/kg/day administered through diet for 5 days measured on day 6; type: functional; method in brief: as §2
Rattus norvegicus [15] = assay: Hypolipidemic activity in intact normal CD rat assessed as reduction in serum cholesterol level at 0.42 mmol/kg/day administered through diet for 5 days measured on day 6; type: functional; method in brief: as §2
Rattus norvegicus [16] = assay: Hypolipidemic activity in intact normal CD rat assessed as reduction in serum triglyceride level at 0.42 mmol/kg/day administered through diet for 5 days measured on day 6; type: functional; method in brief: as §2
Rattus norvegicus [17] = assay: Hypolipidemic activity in intact normal CD rat assessed as reduction in serum triglyceride level at 0.36 mmol/kg/day administered through diet for 5 days measured on day 6; type: functional; method in brief: as §2
Rattus norvegicus [18] = assay: Hypolipidemic activity in intact normal CD rat assessed as reduction in serum cholesterol level at 0.36 mmol/kg/day administered through diet for 5 days measured on day 6; type: functional; method in brief: as §2
Rattus norvegicus [19] = assay: Hypolipidemic activity in intact normal CD rat assessed as reduction in serum triglyceride level at 0.51 mmol/kg/day administered through diet for 5 days measured on day 6; type: functional; method in brief: as §2
Rattus norvegicus [20] = assay: Hypolipidemic activity in intact normal CD rat assessed as reduction in serum cholesterol level at 0.51 mmol/kg/day administered through diet for 5 days measured on day 6; type: functional; method in brief: as §2

Row | SMILES | IC50 [1] | IC50 [3] | further results
1 | CC(CCc1ccc(-c2ccccc2)cc1)CC(=O)O (stereo unspecified) | 2 µM | 20 µM | inhibition in vivo at 450 µmol/kg (Rattus norvegicus [2]): 16%; inhibition in vivo at 450 µmol/kg (Rattus norvegicus [4]): 26%
2 | CC(CC(=O)O)CC(=O)c1ccc(-c2ccccc2)cc1 (stereo unspecified) | 70 µM | 180 µM | inhibition in vivo at 430 µmol/kg (Rattus norvegicus [5]): 16%; inhibition in vivo at 430 µmol/kg (Rattus norvegicus [6]): 26%
3 | CC(CC(=O)O)CC(=O)c1ccc(Oc2ccccc2)cc1 (stereo unspecified) | 290 µM | 850 µM | inhibition in vivo at 400 µmol/kg (Rattus norvegicus [7]): ≥ 36%; inhibition in vivo at 400 µmol/kg (Rattus norvegicus [8]): 16%
4 | CC(CC(=O)O)CC(=O)c1ccc(Sc2ccccc2)cc1 (stereo unspecified) | 240 µM | 570 µM | inhibition in vivo at 380 µmol/kg (Rattus norvegicus [9]): 16%; inhibition in vivo at 380 µmol/kg (Rattus norvegicus [10]): ≥ 36%
5 | CC(CC(=O)O)CC(=O)c1ccc2oc3ccccc3c2c1 (stereo unspecified) | 110 µM | 260 µM | inhibition in vivo at 410 µmol/kg (Rattus norvegicus [11]): 26%; inhibition in vivo at 410 µmol/kg (Rattus norvegicus [12]): 0%
6 | CC(CC(=O)O)CC(=O)c1ccc2sc3ccccc3c2c1 (stereo unspecified) | 160 µM | 310 µM | inhibition in vivo at 380 µmol/kg (Rattus norvegicus [9]): 16%; inhibition in vivo at 380 µmol/kg (Rattus norvegicus [10]): 26%
7 | CC(CC(=O)O)CC(=O)c1ccc2c(c1)CCc1ccccc1-2 (stereo unspecified) | 30 µM | 60 µM | inhibition in vivo at 390 µmol/kg (Rattus norvegicus [13]): ≥ 36%; inhibition in vivo at 390 µmol/kg (Rattus norvegicus [14]): 0%
8 | CC(CCc1ccc(Oc2ccccc2)cc1)CC(=O)O (stereo unspecified) | 20 µM | 30 µM | inhibition in vivo at 420 µmol/kg (Rattus norvegicus [15]): 26%; inhibition in vivo at 420 µmol/kg (Rattus norvegicus [16]): ≥ 36%
9 | CC(CCc1ccc(Sc2ccccc2)cc1)CC(=O)O (stereo unspecified) | 20 µM | 40 µM | inhibition in vivo at 400 µmol/kg (Rattus norvegicus [7]): ≥ 36%; inhibition in vivo at 400 µmol/kg (Rattus norvegicus [8]): 26%
10 | CC(CCc1ccc(S(=O)(=O)c2ccccc2)cc1)CC(=O)O (stereo unspecified) | 40 µM | 70 µM | inhibition in vivo at 360 µmol/kg (Rattus norvegicus [17]): 60%; inhibition in vivo at 360 µmol/kg (Rattus norvegicus [18]): 45%
11 | CC(CCc1ccc2oc3ccccc3c2c1)CC(=O)O (stereo unspecified) | 360 µM | 810 µM | inhibition in vivo at 430 µmol/kg (Rattus norvegicus [5]): ≥ 36%; inhibition in vivo at 430 µmol/kg (Rattus norvegicus [6]): 26%
12 | CC(CCc1ccc2sc3ccccc3c2c1)CC(=O)O (stereo unspecified) | 70 µM | 190 µM | inhibition in vivo at 430 µmol/kg (Rattus norvegicus [5]): ≥ 36%; inhibition in vivo at 430 µmol/kg (Rattus norvegicus [6]): 0%
13 | CC(CCc1ccc2c(c1)-c1ccccc1S2(=O)=O)CC(=O)O (stereo unspecified) | 80 µM | 50 µM | inhibition in vivo at 360 µmol/kg (Rattus norvegicus [17]): ≥ 36%; inhibition in vivo at 360 µmol/kg (Rattus norvegicus [18]): 16%
14 | CC(C)(Oc1ccc(Cl)cc1)C(=O)O | 860 µM | 630 µM | inhibition in vivo at 510 µmol/kg (Rattus norvegicus [19]): 26%; inhibition in vivo at 510 µmol/kg (Rattus norvegicus [20]): 26%
